TLR4-MyD88 BLA = inhibitors of TLR4-MyD88 association in cells, primary screen, cell-based, HeLa CL3-4, BLA complementation, FRET ratio; HeLa CL3-4 TLR4/MyD88 BLA complementation; 200,000 compounds, 0.18% hits; inhibition, % at 8.4 µM; AID 861, 2007; in the data active = inhibition above about 25%;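 note: 0% = vehicle and 100% = reference inhibitor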
NOD2 RIPK2 PPI = NOD2-RIPK2 binding disruptors in cells, primary screen, fluorescence, CHO cells, BLA complementation | 360,000 compounds, 0.38% hits | CCF4 ratio | AID 624267, 2012 | Receptor-interacting serine/threonine-protein kinase 2 (Homo sapiens), O43353 | inhibition, % at 4.98 µM; in the data active = inhibition above about 21%;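 note: 0% = vehicle only and 100% = reference blocker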
SR-BI DiI inh = inhibitors of SR-BI mediated HDL lipid uptake, primary screen, ldlA[mSR-BI] cells, fluorescence, single point | Scavenger receptor class B member 1 (Mus musculus), Q61009 | ldlA[mSR-BI] CHO cells, DiI-HDL uptake fluorescence, 3 h | inhibition, % at 12.5 µM | 320,000 compounds, 0.96% hits;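 active = mean replicate inhibition of at least 70% and a set share of replicates each scoring 70 or more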;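 note: 0% = median of neutral control wells and 100% = median of positive control wells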
SR-BI uptake up = activators of SR-BI mediated DiI-HDL uptake, primary screen, ldlA[mSR-BI] CHO cells, DiI fluorescence; 3 h; 100 = double the neutral-control signal; activation, % at 12.5 µM; 320,000 compounds, 0.096% hits;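 active = mean replicate activation of at least 60% and every replicate at or above 60%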;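 note: 0% = median plate neutral-control signal and 100% = twice that signal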
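Test system: SR-BI-overexpressing, LDLR-lacking CHO cells; Also added: labelled HDL, 10 µg/mL; Measured by: bottom-read cell fluorescence after medium removal, ex 550/em 595 nm; Timing: 3 h uptake period with compound, 37 °C; Buffer or medium: F12, 0.5% BSA, 25 mM HEPES; Doses: single compound concentration, delivered by pin transfer.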
TLR9-MyD88 inh = inhibitors of TLR9-MyD88 association in cells, primary screen, cell-based, CHO, BLA complementation, fluorescence | CCF4 FRET ratio | inhibition, % at 4.98 µM | 340,000 compounds, 0.21% hits | AID 504734, 2011;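 active = inhibition above the mean over all tested compounds plus 3 SD, cut at about 21% in these data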;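 note: 0% = DMSO only wells and 100% = clavulanate BLA inhibitor control wells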
Lipid droplet = inhibitors of hepatocyte lipid droplet formation, primary screen, imaging, high-throughput imaging, BODIPY stain | AID 1656, 2009 | 240,000 compounds, 0.4% hits | inhibition, % at 6.5 µM | AML12 mouse hepatocytes, oleate lipid droplets;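 active = lipid droplet intensity inhibited by at least 50%, with more than 500 cells counted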
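Technique: fluorescence imaging, 20x objective, two fields per well / Assay system: AML12 hepatocytes (mouse) / Measure: % inhibition of lipid droplet signal / Doses: 6.5 µM single-point dosing / Incubation: overnight exposure / Reagent: 100 µM oleic acid challenge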
Active calls of the source: *; ? = inconclusive; . = not tested or not shown. In the library only some 1.6% were active in any assay of this set; here they are far more common.

SMILES	TLR4-MyD88 BLA	NOD2 RIPK2 PPI	SR-BI DiI inh	SR-BI uptake up	TLR9-MyD88 inh	Lipid droplet
Cc1cc(C(=O)Nc2ccc(S(=O)(=O)Nc3nccs3)cc2)c(C)o1	-3.9	-2.6	0.0	0.0	4.9	-2.2
O=C(N/N=C/c1ccc[nH]1)c1ccc(COc2cccc3cccnc23)cc1	-0.6	3.6	59.8	-59.8	0.6	0.5
Nc1c(Cl)cc(C2=NCCn3nc4ccccc4c32)cc1Cl	.	-1.6	72.7*	-72.7	3.6	.
COc1ccc(-c2c(Sc3ccccc3)c3cc(-c4ccc5c(c4)OCO5)ccc3n2C)cc1	.	-2.0	.	.	.	.
CCOc1ccc(C(=O)NCC(=O)OCc2cc(C(C)=O)ccc2OC)cc1	5.0	-7.6	70.8*	-70.8	0.6	7.8
COC(=O)c1[nH]c2ccc(C)cc2c1NC(=O)Nc1ccccc1OC	2.4	-5.7	79.6*	-79.6	-2.2	.
CCOc1ccc(NC(=O)CN(C)C(=O)c2ccccc2OCc2cccc(C)c2)cc1OCC	.	-31.9	86.2*	-86.2	4.1	.
CCn1c(C)c(C)c2cc(C(=O)Nc3cccc(Cl)c3)ccc21	-1.5	-5.0	101.5*	-101.5	-2.6	.
Cc1cc(/C=N/NC(=O)c2cccc([N+](=O)[O-])c2)c(C)n1-c1ccc(Cl)cc1Cl	9.5	0.9	88.9*	-88.9	6.7	.
CC(C)[C@H](NC(=O)c1ccccc1F)C(=O)NC1CCCCCCC1	.	2.0	-2.3	2.3	3.6	.
CCCS(=O)c1nc(C)cc(C)c1S(C)(=O)=O (stereo unspecified)	-3.4	-1.2	-14.5	14.5	2.2	-19.9
N#C/C(=C/C1=C(N2CCOCC2)C(=C/c2ccccc2)/CC1)C(=O)Nc1ccccc1F	.	4.8	74.7*	-74.7	4.1	.
CCN(CC(=O)Nc1ccc(OC)cc1)C(=O)c1ccc2c(c1)NC(=O)C(C)S2 (stereo unspecified)	.	-9.3	32.7	-32.7	-2.2	.
CCOc1ccc(NS(=O)(=O)c2ccc(C(=O)N3CCN(c4ncccn4)CC3)cc2)cc1	-16.2	-9.7	11.0	-11.0	0.5	-13.0
CCc1ccc(NC(=O)CSc2nc3n[nH]c(C)c3c(=N)n2-c2cccc(OC)c2)cc1	3.2	5.5	-123.0	123.0*	-0.9	15.6
COc1ccccc1CCC(=O)Nc1ccc2c(c1)CN(Cc1ccc(C)o1)CC2	.	5.8	81.1*	-81.1	6.3	-0.7
N#Cc1ccc(-c2ccc(F)cc2)nc1SCC(=O)Nc1sc2c(c1C#N)CCC2	4.7	-7.9	78.0*	-78.0	4.5	.
Cc1[nH]c(=O)c(C#N)c2c1CCCC2	2.5	-12.0	1.2	-1.2	-16.8	-0.5
CC1CCc2c(sc(NC(=O)c3ccc(-c4ccccc4[N+](=O)[O-])o3)c2C#N)C1 (stereo unspecified)	-6.6	-11.0	90.4*	-90.4	0.2	.
COC(=O)c1sc2ncn(CC(=O)NCCc3ccc(OC)c(OC)c3)c(=O)c2c1C	6.7	-3.1	75.8*	-75.8	-3.5	28.8
CCOC(=O)C1=C(CN2CCN(C(=O)c3ccco3)CC2)NC(=O)NC1c1ccc(OC(C)C)cc1 (stereo unspecified)	.	-2.6	78.1*	-78.1	0.2	6.0
O=C(CN1CCN(S(=O)(=O)c2ccccc2)CC1)N1CCc2ccccc21	.	-5.6	-16.8	16.8	6.5	.
Cc1ccc(NC(=O)c2ccccc2Cl)c(Cl)c1	1.9	-2.6	23.5	-23.5	-5.5	12.2
C1CCN(C2CCN(c3nc4nonc4nc3N3CCSCC3)CC2)C1	-7.6	-6.7	-3.4	3.4	3.7	-9.2
COc1cc(/C=N/Nc2nc(Nc3ccccc3)nc(N3CCOCC3)n2)ccc1OC(=O)c1ccco1	-5.0	-1.0	72.6*	-72.6	1.0	?
O=C(c1cc(-c2ccncc2)nc2c(Cl)cccc12)N1CCN(c2ccccc2F)CC1	.	9.8	72.8*	-72.8	0.0	-48.0

Screens from PubChem.
